Bioassay records as filed in PubChem BioAssay.
The full list was thinned out, with hits kept by preference.
UPR CHOP act: activators of apoptotic arm of unfolded protein response (CHOP); CHO-CHOP luciferase reporter, UPR activation, luminescence; percent of tunicamycin response over DMSO baseline; activation, % at 10 µM; 0.34% of 330,000 active; AID 449763;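 active means at 10 µM dose, activation of 40% or more, normalized to positive control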;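 further: 100% = tunicamycin at 10 µg/mL and 0% = DMSO alone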
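assay system = CHO CHOP reporter cells | amount = 500 CHO-CHOP cells per well | buffer or medium = F12 with 10% FBS | incubation = 16-18 h cell attachment, then 6 h compound exposure, 37 °C | detection = luminescence read with Steady-Glo | read-out = percent activation relative to tunicamycin control | controls = tunicamycin high control, DMSO low control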
hiPSC survival: hiPSC single-cell survival enhancement. ATPlite luminescence; 100% = ROCK inhibitor wells, 0% = DMSO. survival enhancement, % at 20 µM. 0.044% of 360,000 active; in the data active means survival enhancement above about 18%;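 further: cells exposed to compounds for 16 hours before the ATP read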
CHOP inhibitor: CHOP inhibition in unfolded protein response | inhibition, % at 10 µM | 3.8% of 220,000 active | CHO-K1 CHOP-promoter luciferase, tunicamycin-induced, 15-18 h;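 active means compounds that reduced the stress-induced luciferase reporter signal by more than about 70% of percent inhibition, limit read from the data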;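 further: 0% = tunicamycin plus vehicle and 100% = wells without tunicamycin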
XBP1 UPR activ: activators of adaptive arm of unfolded protein response (XBP1). AID 463104. activation, % at 20 µM. 0.33% of 330,000 active. CHO-XBP1 luciferase reporter, IRE1-XBP1 UPR activation, luminescence; percent of tunicamycin response, DMSO as zero;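 active means versus positive control, 20 µM dose yields 30% or more activation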;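 further: 100% = tunicamycin at 10 µg/mL and 0% = DMSO only wells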
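Assay system: CHO-XBP1 luciferase reporter cells; Schedule: 6 h treatment, 37 °C; Detection: glow luminescence from Steady-Glo reagent; Benchmarks: high control tunicamycin 10 µg/mL final, low control DMSO vehicle only.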
H9c2 protect: protects H9c2 cardiomyocytes from peroxide injury. H2O2 injury protection, ATPLite, 2 h. AID 588492. protection from H2O2 cell death, % at 20 µM. 0.63% of 360,000 active;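 active means compounds giving at least 50% protection of heart cells from peroxide-induced death in the single-dose screen, raw or plate-pattern-corrected value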;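 further: 0% = DMSO wells with peroxide and 100% = DMSO wells without peroxide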
* marks the source's active call; other numbers are inactive results.

`COc1cc(OC)cc(C(=O)Nc2ccc(-c3nc4ccccc4o3)cc2)c1` gave UPR CHOP act 3, hiPSC survival 1, CHOP inhibitor 50, XBP1 UPR activ -4 and H9c2 protect 120*.
Screening COc1ccc(-n2sc3c(c2=S)-c2cc(OC)ccc2NC3(C)C)cc1 returned UPR CHOP act 0, hiPSC survival 0, CHOP inhibitor 91*, XBP1 UPR activ 1 and H9c2 protect -18.
O=C(N/N=C/c1cc([N+](=O)[O-])ccc1O)C1CCCCC1 was read as UPR CHOP act 0, hiPSC survival 4, CHOP inhibitor 45, XBP1 UPR activ -2 and H9c2 protect 52*.
For CCOC(=O)[C@]12CCC=C1N(Cc1ccc3c(c1)OCO3)C(=O)[C@H](CC(=O)NCC13CC4CC(CC(C4)C1)C3)C2 the results were hiPSC survival 0.
Screening Cc1cccc(C)c1NC(=O)CSc1nc2ccccc2c(=O)[nH]1 returned UPR CHOP act 4, hiPSC survival 3, CHOP inhibitor 71*, XBP1 UPR activ -2 and H9c2 protect 10.
`COc1cc([N+](=O)[O-])c2nc(C(=O)O)ccc2c1` gave hiPSC survival 5 and H9c2 protect 4.
For O=C(O)c1cccc(Cn2c(Cl)c(/C=N/NC(=O)c3ccco3)sc2=O)c1 the results were UPR CHOP act 1, hiPSC survival 0, XBP1 UPR activ 1 and H9c2 protect 1.
Screening COc1cccc(-c2csc(N3CCN(C(=S)Nc4ccc(Cl)cc4)CC3)n2)c1 returned UPR CHOP act 1, hiPSC survival -4, CHOP inhibitor 71*, XBP1 UPR activ -1 and H9c2 protect -8.
C[C@H](CO)N1C[C@H](C)[C@@H](CN(C)S(=O)(=O)c2ccc(-n3cccn3)cc2)OCc2cnnn2CCCC1=O was read as hiPSC survival -1 and H9c2 protect 8.
For CCOc1ccc(C(=O)c2cc([N+](=O)[O-])ccc2Cl)cc1 the results were UPR CHOP act 0, hiPSC survival 8, CHOP inhibitor 82*, XBP1 UPR activ 4 and H9c2 protect -12.
For CCC(=O)N1CCC(C)(C(=O)NCc2cccc(OC)c2)C1 (stereo not given) the results were hiPSC survival -1 and H9c2 protect 0.
Cc1cc(C(C)(C)C)oc1C(=O)O was read as UPR CHOP act 0, hiPSC survival 7, CHOP inhibitor 12, XBP1 UPR activ 0 and H9c2 protect 0.
Screening CCOc1cc2[nH]c(=O)n(CCC(=O)N3CCN(c4ccccc4OC)CC3)c(=O)c2cc1OCC returned UPR CHOP act 1, hiPSC survival -3, CHOP inhibitor 30, XBP1 UPR activ 1 and H9c2 protect -1.
`O=C(/C=C/c1ccc(Cl)cc1)N(c1ccccn1)C1CCCCC1` gave UPR CHOP act 0, hiPSC survival -1, CHOP inhibitor 70*, XBP1 UPR activ -2 and H9c2 protect 1.
Cc1ccc(S(=O)(=O)NCC(=O)OCC(=O)Nc2ccc3c(c2)OCCO3)cc1 was read as UPR CHOP act 0, hiPSC survival 0, XBP1 UPR activ -1 and H9c2 protect 3.
Screening COc1cccc(CNC(=O)[C@@H]2CCCN2)c1 returned hiPSC survival 2.
Cc1cc(NC(=O)COc2ccc3ccccc3c2Br)no1 was read as UPR CHOP act 7, hiPSC survival 0, XBP1 UPR activ 1 and H9c2 protect -13.
CC(=O)NC(c1ccccc1)c1nc(-c2cc(F)cc(F)c2)cs1 (stereo not given) was read as hiPSC survival 3 and H9c2 protect -5.
For COc1ccc(/C(C)=N/OC/C(O)=C(\C#N)c2nc3ccccc3[nH]2)c(OC)c1 the results were UPR CHOP act 1, hiPSC survival -2, CHOP inhibitor 95*, XBP1 UPR activ 1 and H9c2 protect -4.
Screening CCOC(=O)c1c(NC(=O)CN2CCCCC2)sc2c1CCN(C(=O)OCC)C2 returned UPR CHOP act 2, hiPSC survival 1, CHOP inhibitor 81*, XBP1 UPR activ -2 and H9c2 protect -5.
Screening O=C(CN1CCCCC1)Nc1ccc(NC(=O)c2ccc(Cl)cc2)cc1Cl returned UPR CHOP act 2, hiPSC survival -1, CHOP inhibitor 85*, XBP1 UPR activ 18 and H9c2 protect -2.
CCOc1ccc(Cl)cc1-c1cc(C(=O)NCCOC)[nH]n1 was read as hiPSC survival 0 and H9c2 protect -1.
Screening CN(Cc1ccccc1)C(=O)c1ccc(Cc2cn(C)c3ccccc23)nc1 returned hiPSC survival -1 and H9c2 protect 0.
For COc1ccc(C(O)c2nc(-c3cccc4cccnc34)cs2)cc1 (stereo not given) the results were hiPSC survival -1 and H9c2 protect 5.
Screening Cc1ccc(-n2cc(CNCCc3cscn3)c(-c3ccc(F)cc3)n2)cc1 returned UPR CHOP act 0, hiPSC survival -2, CHOP inhibitor 85*, XBP1 UPR activ 0 and H9c2 protect -14.
For Cc1ccc(-c2nc(CSCC(=O)NCCN3CCN(Cc4ccccc4)CC3)c(C)o2)cc1 the results were UPR CHOP act 2, hiPSC survival -4, CHOP inhibitor 75*, XBP1 UPR activ 3 and H9c2 protect -14.
`Cc1ccc(C)c(S(=O)(=O)NC(C)C(=O)Nc2ccc(-c3nc4ccccc4s3)cc2)c1` (stereo not given) gave UPR CHOP act 4, hiPSC survival -1, CHOP inhibitor 80*, XBP1 UPR activ 1 and H9c2 protect -3.
`O=C(CCc1nc2ccccc2c(=O)[nH]1)N1CCN(S(=O)(=O)c2cccc(F)c2)CC1` gave UPR CHOP act -2, hiPSC survival 0, XBP1 UPR activ -7 and H9c2 protect 52*.
For N#CCCN(Cc1ccccc1)C(CCc1ccccc1)C(=O)NC1CCCCC1 (stereo not given) the results were hiPSC survival -2 and H9c2 protect 1.
CCCCN1C=CC(=C2C(=O)c3ccccc3C2=O)C=C1 was read as UPR CHOP act -10, hiPSC survival -3, CHOP inhibitor 94*, XBP1 UPR activ -6 and H9c2 protect -12.
`Cc1[nH]n(-c2ccccc2)c(=O)c1/C=N/N1C(=O)c2ccc3c4c(ccc(c24)C1=O)CC3` gave UPR CHOP act -1, hiPSC survival -1, CHOP inhibitor 7, XBP1 UPR activ 3 and H9c2 protect 65*.
Screening COc1cc(Cl)c(CNC[C@H]2O[C@@H](n3cnc4c(=O)[nH]c(N)nc43)[C@H](O)[C@@H]2O)c(Cl)c1O returned hiPSC survival -1 and H9c2 protect -4.
